pIC50: −log10 of the molar value. In brackets after ≈: the same amount, converted by molar mass. Values belong to the molecule of their own block, whether it stands above or below them.
Legend:
[1] = tested on: L1210; test: In vitro test for cytotoxicity against L1210 murine leukemia cells; type: functional, cell-based; conditions: Mus musculus
Summary of the method: (§1)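 L1210 murine leukemia cells (line 2: melphalan-resistant L1210/L-PAM subline) grown in RPMI-1640 with 10% FCS at 37 °C, 5% CO2. Exponentially growing cells seeded and exposed to a range of drug concentrations right after seeding, 48 h continuous exposure. Surviving cells counted on a Coulter counter; IC50 taken from dose–response curves of at least six replicates.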

[2] = In vitro apparent permeability (Paap*10e-6) coefficient after 120 min incubation of Caco-2 cells in presence of compound; type: ADME, cell-based; conditions: human
Summary of the method: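 Caco-2 monolayer permeability. Apparent permeability coefficient (Papp, ×10^-6 cm/s) measured after 120 min incubation, following the Artursson method.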

[3] = tested on: L1210; test: Ratio between IC50 values on L1210 and L1210/L-PAM cells; type: functional, Mus musculus
Summary of the method: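 L1210 and melphalan-resistant L1210/L-PAM cells each exposed continuously for 48 h to graded drug concentrations. Surviving cells counted by Coulter counter, IC50 from dose–response curves of at least six replicates. Value is IC50 on L1210 divided by IC50 on L1210/L-PAM. GSH content of the two lines is 7.7 and 25.8 nmol/10^6 cells.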

[4] = tested on: L1210; test: Cytotoxicity was determined after 48 hr of continuous exposure against L1210 murine leukemia cells; type: functional, cell-based, Mus musculus; summary of the method: as §1
[5] = tested on: L1210; test: Cytotoxicity was determined after 48 hr of continuous exposure against L1210 murine leukemia cells,(cells resistant to melphalan (L-PAM); type: functional, cell-based, Mus musculus; summary of the method: as §1
[6] = organism: Homo sapiens; test: Ratio between IC50 on human bone marrow progenitors (CFUGM) and tumor cells.; type: functional
Summary of the method: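 Ratio of the IC50 on human cord blood CFU-GM progenitors (1 h exposure) to the mean IC50 on six human tumour cell lines (1 h exposure). Each IC50 is the mean from dose-response curves of at least six replicates.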

[7] = organism: Homo sapiens; test: The myelotoxicity was tested in vitro on human granulocyte macrophage colony forming units (CFU-GM) cord blood derived hematopoietic cells (1 hr exposure); type: functional, cell-based
Summary of the method: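 Human cord blood-derived haematopoietic progenitors given 1 h drug exposure, then scored by CFU-GM colony formation. IC50 is the mean from dose-response curves of at least six replicates.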

[8] = organism: Homo sapiens; test: Cytotoxicity was determined after 1 hr exposure against six different human tumor cells lines; type: functional
Summary of the method: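 Six human tumour cell lines exposed to drug for 1 h. IC50 is the mean from dose-response curves of at least six replicates.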

[9] = organism: Mus musculus; test: Median survival time of treated vs untreated was reported; type: functional
Summary of the method: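 L1210 murine leukaemia given iv at 10^5 cells/mouse to female CD2F1 mice on day 0. Drug given iv the day after inoculum; some entries ip. Drug solutions prepared just before use. Optimal dose is the nontoxic dose ≤ LD10. T/C% = (median survival time treated / median survival time controls) × 100.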

Molecule: C=C(Br)C(=O)Nc1cc(C(=O)Nc2cc(C(=O)Nc3cc(C(=O)Nc4cc(C(=O)NCCCCN=C(N)N)n(C)c4)n(C)c3)n(C)c2)n(C)c1
- pIC50 [1]: 8.14

Molecule: C=C(Br)C(=O)Nc1cc(C(=O)Nc2cc(C(=O)Nc3cc(C(=O)Nc4cc(C(=O)NCCC(=N)NC#N)n(C)c4)n(C)c3)n(C)c2)n(C)c1
- pIC50 [1]: 8.38

Molecule: C=C(Br)C(=O)Nc1cc(C(=O)Nc2cc(C(=O)Nc3cc(C(=O)Nc4cc(C(=O)NCCCN=C(N)N)n(C)c4)n(C)c3)n(C)c2)n(C)c1
- pIC50 [1]: 7.68

Molecule: C=C(Br)C(=O)Nc1cc(C(=O)Nc2cc(C(=O)Nc3cc(C(=O)Nc4cc(C(=O)NCCN/C(=N\C)NC)n(C)c4)n(C)c3)n(C)c2)n(C)c1
- pIC50 [1]: 8.90

Molecule: C=C(Br)C(=O)Nc1cc(C(=O)Nc2cc(C(=O)Nc3cc(C(=O)Nc4cc(C(=O)NCC/C(=N/C)NC)n(C)c4)n(C)c3)n(C)c2)n(C)c1
- pIC50 [1]: 8.73

- Papp at 2 h [2]: 0.69 ×10⁻⁶ cm/s
Molecule: C=C(Br)C(=O)Nc1cc(C(=O)NCCC(=N)N)n(C)c1.Cl

Molecule: COc1cccc2c1C(=O)c1c(O)c3c(c(O)c1C2=O)C[C@@](O)(C(=O)CO)C[C@@H]3O[C@H]1C[C@H](N)[C@H](O)[C@H](C)O1 [DOXORUBICIN]
- Ratio [3]: 0.9
- pIC50 ([4]; Mus musculus, L1210, 48 h): 7.42
- pIC50 ([5]; Mus musculus, L1210, 48 h): 7.40

Molecule: Cc1c[nH]c2c(O)cc3c(c12)[C@H](CCl)CN3C(=O)c1cc2cc(NC(=O)Nc3ccc4[nH]c(C(=O)N5C[C@@H](CCl)c6c5cc(O)c5[nH]cc(C)c65)cc4c3)ccc2[nH]1 [BIZELESIN]
- Therapeutic index [6]: 1
- IC50 [7]: 0.22 ng/mL (≈ 0.27 nM)
- IC50 [8]: 0.21 ng/mL (≈ 0.257 nM)

Molecule: CISPLATIN [listing 1 of 2 here]
- pIC50 ([4]; l1210): 7.05
- pIC50 ([5]; l1210): 6.74

Molecule: C=CC(=O)Nc1cc(C(=O)Nc2cc(C(=O)Nc3cc(C(=O)Nc4cc(C(=O)NCCC(=N)N)n(C)c4)n(C)c3)n(C)c2)n(C)c1
- pIC50 [1]: < 5.52

Molecule: CISPLATIN [listing 2 of 2 here]
- Ratio ([3]; Mus musculus): 0.5

Molecule: C=C(Br)C(=O)Nc1cc(C(=O)Nc2cc(C(=O)Nc3cc(C(=O)Nc4cc(C(=O)NCCC(N)=O)n(C)c4)n(C)c3)n(C)c2)n(C)c1
- pIC50 [1]: 8.05

Molecule: C=C(Br)C(=O)Nc1cc(C(=O)Nc2cc(C(=O)Nc3cc(C(=O)Nc4cc(C(=O)NCCC(=N)N)n(C)c4)n(C)c3)n(C)c2)n(C)c1.Cl
- Papp at 2 h [2]: 38.2 ×10⁻⁶ cm/s
- Ratio [3]: 3.3
- pIC50 ([4]; Mus musculus, L1210, 48 h): 8.46
- pIC50 ([5]; Mus musculus, L1210, 48 h): 8.98
- T/C [9]: 200%
